Source: PubChem
TAAR1 antagonist = antagonists of human TAAR1. Q96RJ0. CHO RD-HGA16 TAAR1, Fluo-8 calcium fluorescence, antagonist. inhibition, % at 3 µM. 360,000 compounds, 1.5% hits. AID 624466;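 active = inhibition above a per-plate cutoff, the mean inhibition of test compounds on that plate plus 3 SD, cut at about 49% in these data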
Target sequence (Q96RJ0 whole entry, looked up): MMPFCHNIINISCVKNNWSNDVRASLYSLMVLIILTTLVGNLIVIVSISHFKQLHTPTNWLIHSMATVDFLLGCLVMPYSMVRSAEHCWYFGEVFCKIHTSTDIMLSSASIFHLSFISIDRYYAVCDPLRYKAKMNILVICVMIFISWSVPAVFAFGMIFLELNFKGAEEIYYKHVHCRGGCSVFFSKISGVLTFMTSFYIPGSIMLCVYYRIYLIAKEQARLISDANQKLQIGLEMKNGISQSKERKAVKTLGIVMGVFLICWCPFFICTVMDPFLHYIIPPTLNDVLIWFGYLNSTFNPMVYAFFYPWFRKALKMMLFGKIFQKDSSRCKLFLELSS
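test system = CHO RD-HGA16 cells bearing hTAAR1 | replication = singlicate | controls = DMSO-only wells and EC80 β-PEA-stimulated wells | reagent = EC80 β-phenethylamine stimulus | read-out basis = percent inhibition of PEA-evoked calcium signal, max/basal emission ratio | schedule = seeding 17-24 h prior, 75-min 37 °C, 30-min RT dye loading | signal = kinetic Fluo-8 calcium fluorescence measurement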
MC4R ag barr = agonists of human melanocortin 4 receptor (MC4R) beta-arrestin; P32245; U2OS MC4R beta-arrestin complementation, luminescence; percent of melanotan II response, DMSO zero; activation, % at 8.9 µM; 360,000 compounds, 0.98% hits;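 active = activation above a per-plate cutoff, the mean activation of sample wells on that plate plus 3 SD, cut at about 8% in these data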
Target sequence (P32245 whole entry, looked up): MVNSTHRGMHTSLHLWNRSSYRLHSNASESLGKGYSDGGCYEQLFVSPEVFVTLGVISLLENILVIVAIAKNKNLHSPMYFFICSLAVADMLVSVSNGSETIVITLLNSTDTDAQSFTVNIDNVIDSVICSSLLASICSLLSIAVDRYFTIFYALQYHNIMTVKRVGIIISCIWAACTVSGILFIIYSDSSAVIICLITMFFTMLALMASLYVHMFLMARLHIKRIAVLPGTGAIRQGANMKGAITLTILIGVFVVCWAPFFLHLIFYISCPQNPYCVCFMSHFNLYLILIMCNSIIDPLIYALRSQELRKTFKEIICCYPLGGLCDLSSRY
HTR2A ag = activates the mouse 5-HT2A serotonin receptor; P35363; CHO-K1 mHTR2A beta-arrestin complementation, luminescence; percent of 30 µM serotonin response; activation, % at 7.6 µM; 360,000 compounds, 0.66% hits;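 active = activation above a run cutoff, the mean activation of all tested compounds plus 3 SD, cut at about 14% in these data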
TAAR1 ag = human TAAR1 agonism. Q96RJ0. CHO RD-HGA16 TAAR1, Fluo-8 calcium fluorescence; vehicle wells 0%, saturating PEA agonist 100%. activation, % at 3 µM. 360,000 compounds, 0.99% hits. AID 624467;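 active = activation above the mean activation of all test compounds in the run plus 3 SD, cut at about 38% in these data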
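System: CHO-derived RD-HGA16 cells with stable Gα16 and human TAAR1 / Times: 17-24 h plating, Fluo-8 75 min 37 °C, 30 min RT / Technique: calcium-sensitive Fluo-8 signal, excitation 470-495, emission 515-575 nm / Measure: % activation relative to PEA EC100 response / Benchmarks: DMSO and PEA EC100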
MC4R antag cAMP = blocks human MC4R cAMP signaling. P32245. MC4R-expressing cells, MTII-stimulated cAMP, LANCE TR-FRET. inhibition, % at 6.5 µM. 360,000 compounds, 0.48% hits. AID 540295;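 active = inhibition above its plate's cutoff, the mean of tested wells on that plate plus 3 SD, cut at about 29% in these data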
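System: U2OS-MC4R stable cell line; Technique: Eu-cAMP/anti-cAMP TR-FRET, emission 671 nm; Repeats: single well per compound; Also added: Melanotan II; Dosing: one concentration, 6.5 µM nominal; Schedule: 30-min compound, 1-h challenge, 1-h detection, room temperature.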
Beta2AR agonist = activates human beta-2 adrenergic receptor causing internalization. P07550. Am2.2-beta2AR cells, FAP receptor internalization, flow cytometry. response, % (no concentration beside the values). 340,000 compounds, 0.43% hits. AID 504454;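 active = response above a set limit, near 3 SD of response in nonfluorescent compounds, cut at about 42% in these data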
MC4R barr ag = human MC4R beta-arrestin agonism confirmation; 2,400 compounds, 31% hits; U2OS MC4R beta-arrestin recruitment, luminescence; scaled DMSO 0%, Melanotan II 100%; AID 602192; activation, % at 8.9 µM; shares compounds with MC4R ag barr;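 active = mean activation across replicates above the hit cutoff set in the earlier primary screen, cut at about 8% in these data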
MOR DOR agonist = counter-screen for MC4R agonists: agonists of mu-delta opioid heterodimer; shares compounds with MC4R ag barr; U2OS PathHunter beta-arrestin, beta-gal luminescence; percent of deltorphin B response, DMSO zero; activation, % at 9.2 µM; 2,400 compounds, 5.8% hits;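 active = mean activation across replicates exceeds the hit threshold derived in the earlier primary screen, cut at about 18% in these data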
Of the large screens only hits and unclear results are named; the others gave an inactive call (follow-up assays come after a bar, where shown). Hits are enriched below; roughly 4.3% of the tested compounds scored in any of these assays.

Cc1ccc(NC(=O)C2C3C=CC4(O3)C2C(=O)N(CCCN2CCCCC2)C4C(=O)NC2CCCCC2)cc1C (centres undefined)	none
O=C(N/N=C/c1ccncc1)c1sc2ccccc2c1Cl	none
COc1ccc(C2C(=O)c3ccccc3C2=Nc2ccc(Br)cc2)cc1 (centres undefined)	MC4R ag barr 25.9 | MC4R barr ag 10.7 | MOR DOR agonist inactive
C=CC[C@@H](CC(=O)N(CCO)Cc1ccccc1)C(=O)N[C@H](C)COC(=O)[C@@H](CC=C)Cc1ccc(F)cc1	none
NC1=NC(=O)/C(=C/c2cn(Cc3ccccc3)c3ccccc23)S1	MC4R ag barr 11.4 | MC4R barr ag inactive | MOR DOR agonist inactive
COc1ccccc1NC(=O)Nc1nc(C(N)Cc2ccc(Cl)cc2)cs1 (centres undefined)	MC4R ag barr 12.8 (no result: Beta2AR agonist) | MC4R barr ag 22.0 | MOR DOR agonist inactive
COc1ccc(C)cc1NCc1cc(=O)oc2cc(-c3ccccc3)c(O)cc12	MC4R ag barr 13 | MC4R barr ag inactive | MOR DOR agonist inactive
COc1ccccc1N(CC(=O)NCCSc1ccccc1)S(C)(=O)=O	none
Cc1cccc(C)c1NC(=S)NCCc1ccccn1	none
COc1cccc(NC(=O)COC(=O)/C=C/c2c(C)nn(-c3ccccc3)c2C)c1	none
O=C(Nc1ccccc1F)c1oc2ccccc2c1NC(=O)C1CC1	MC4R ag barr 9.6 | MC4R barr ag inactive | MOR DOR agonist inactive
COc1ccc(C(c2sc3nc(C)nn3c2O)N2CCc3ccccc3C2)cc1 (centres undefined)	none
CSc1sc(-c2nnc(SCC(=O)Nc3ccc(Cl)cc3)n2C)c2c1C=CCC2	MC4R ag barr 16 | MC4R barr ag inactive | MOR DOR agonist inactive
COc1cc(C(=O)Nc2nnc(-c3sccc3C)s2)cc(OC)c1OC	MC4R ag barr 12 | MC4R barr ag 23 | MOR DOR agonist inactive
NC(c1csc(Nc2ccc(C(=O)c3ccccc3)cc2)n1)C1CCCCC1 (centres undefined)	MC4R ag barr 11.4, TAAR1 ag 45.6 (no result: Beta2AR agonist) | MC4R barr ag 23.4 | MOR DOR agonist 25.2
COC(=O)C1=C(C)NC(=S)NC1c1ccc(Br)cc1 (centres undefined)	none (no result: MC4R ag barr, HTR2A ag, MC4R antag cAMP, Beta2AR agonist)
NC(c1csc(Nc2cc(Oc3ccccc3)ncn2)n1)C1CCCCC1 (centres undefined)	MC4R ag barr 10.4, TAAR1 ag 42.7 (no result: Beta2AR agonist) | MC4R barr ag 27.6 | MOR DOR agonist 19.7
O=C(CSc1ccccn1)N1CCN(c2ccccc2)CC1	none (no result: TAAR1 antagonist, TAAR1 ag)
S=C(Nc1ccccc1)Nc1ccc(Br)cn1	MC4R ag barr 11 | MC4R barr ag inactive | MOR DOR agonist inactive
Oc1c(Br)cc(/C=N/Nc2ccc(Cl)nn2)cc1Br	none
C=C(C1=CCN(S(=O)C(C)(C)C)[C@@H]1CCO)c1ccccc1 (some centres undefined)	none
CCc1noc(C)c1C(=O)N(C)CC(=O)Nc1ccc(F)c(F)c1F	none
CN1C(=O)/C(=C/c2ccccc2OCc2cccc(F)c2)NC1=S	MC4R ag barr 30 | MC4R barr ag inactive | MOR DOR agonist inactive
CCOc1ccc(C(=O)OCC(=O)NCc2ccccc2)cc1OCC	none
COc1ccc(CN2C(=O)CSCC2(C)C(=O)Nc2c(C)cccc2C)cc1OC (centres undefined)	none (no result: MC4R ag barr, MC4R antag cAMP, Beta2AR agonist)
COc1ccc(-n2nc3c(N4CCC(C(=O)NC5CCCCC5)CC4)nnc(C)c3c2C)cc1	none (no result: TAAR1 antagonist, TAAR1 ag)
CCCCN(C)C(=O)c1ccc(Nc2nc(C(N)Cc3ccc(C(F)(F)F)cc3)cs2)nc1 (centres undefined)	MC4R ag barr 30.2 (no result: Beta2AR agonist) | MC4R barr ag 23.4 | MOR DOR agonist 34.7
CN(C)c1ccc(/C=C(\C#N)C(=O)c2ccccc2)cc1	TAAR1 antagonist 78.8, MC4R ag barr 19.3, TAAR1 ag 104.3 | MC4R barr ag inactive | MOR DOR agonist inactive
COc1cc(C(=O)OCC(=O)NCc2ccc(F)cc2)cc(NC(=O)c2cccs2)c1OC	MC4R ag barr 9.7 | MC4R barr ag inactive | MOR DOR agonist inactive
C=CCSc1nc2sc(-c3ccccc3)cc2c(=O)n1N	MC4R ag barr 18.5 | MC4R barr ag 21.1 | MOR DOR agonist 20.8
COc1cccc(-c2cnc3c(NC(C)=O)cc(-c4ccc(S(C)(=O)=O)cc4)cn23)c1	MC4R ag barr 10.7 (no result: Beta2AR agonist) | MC4R barr ag 14.2 | MOR DOR agonist inactive
COc1ccc(-n2cccc2/C=C2/NC(=O)N(c3cccc(Cl)c3)C2=O)cc1	MC4R ag barr 13.9 | MC4R barr ag inactive | MOR DOR agonist inactive
CCOc1cc2c(cc1OCC)C(c1ccc(F)cc1)NCC2 (centres undefined)	none
CCCCNC(=O)C1(C)CCCCN1C(=O)c1c(Cl)cccc1Cl (centres undefined)	none (no result: Beta2AR agonist)
Cc1cc(NC(=O)Cc2cn(C)c3ccccc23)ccc1Oc1cccnc1	none (no result: MC4R ag barr, HTR2A ag, MC4R antag cAMP, Beta2AR agonist)
Cc1cccc(OCc2nnc(SCC(=O)Nc3sc(C)c(C)c3C#N)n2C)c1	MC4R ag barr 16.6, TAAR1 ag 41.8 | MC4R barr ag inactive | MOR DOR agonist inactive
Cc1cccc(-c2n[nH]c(=S)n2/N=C/c2ccc(C)s2)c1	MC4R ag barr 11.6 | MC4R barr ag inactive | MOR DOR agonist inactive
O=S(=O)(NCC1CCCO1)c1ccc(S(=O)(=O)N(Cc2ccc(F)cc2)C2CCCCC2)cc1 (centres undefined)	MC4R ag barr 10.0 | MC4R barr ag inactive | MOR DOR agonist inactive
COc1ccc(C2(C)NC(=O)N(CC(=O)N3CCc4ccccc43)C2=O)cc1OC (centres undefined)	none
Cc1ccc(S(=O)(=O)N2CCOCC2)c2nsnc12	none
O=C(Nc1ccccc1)Nc1nnc(CSCc2ccccc2Cl)s1	MC4R ag barr 11 | MC4R barr ag inactive | MOR DOR agonist inactive
O=C(CSc1nc(-c2ccc(F)cc2)cc(C(F)(F)F)n1)Nc1ccc2c(c1)OCO2	MC4R ag barr 16.7 | MC4R barr ag inactive | MOR DOR agonist inactive
